# Mdm2 MdmX PPI: inhibitors of human Mdm2/MdmX interaction; O15151+Q00987; 330,000 compounds, 3% hits; inhibition, % at 8 µM; SaOS-2 split-luciferase Mdm2/MdmX complementation, luminescence;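 active = inhibition of at least 50% at 8 µM in the primary screen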
# Target sequence (O15151 whole entry, looked up): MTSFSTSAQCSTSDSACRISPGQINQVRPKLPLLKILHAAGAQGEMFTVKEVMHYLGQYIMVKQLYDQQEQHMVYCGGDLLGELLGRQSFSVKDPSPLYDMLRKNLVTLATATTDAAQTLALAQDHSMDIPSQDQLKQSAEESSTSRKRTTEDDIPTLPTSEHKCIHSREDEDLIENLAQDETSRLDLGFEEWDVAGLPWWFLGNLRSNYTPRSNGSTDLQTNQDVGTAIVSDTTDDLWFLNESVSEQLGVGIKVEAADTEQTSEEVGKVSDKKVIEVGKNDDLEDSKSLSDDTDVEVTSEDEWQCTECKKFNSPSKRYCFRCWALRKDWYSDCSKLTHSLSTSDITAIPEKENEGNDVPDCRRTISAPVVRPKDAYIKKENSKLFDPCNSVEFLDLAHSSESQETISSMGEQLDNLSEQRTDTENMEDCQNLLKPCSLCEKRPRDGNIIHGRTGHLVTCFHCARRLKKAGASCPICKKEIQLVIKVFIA
# Target sequence (Q00987 whole entry, looked up): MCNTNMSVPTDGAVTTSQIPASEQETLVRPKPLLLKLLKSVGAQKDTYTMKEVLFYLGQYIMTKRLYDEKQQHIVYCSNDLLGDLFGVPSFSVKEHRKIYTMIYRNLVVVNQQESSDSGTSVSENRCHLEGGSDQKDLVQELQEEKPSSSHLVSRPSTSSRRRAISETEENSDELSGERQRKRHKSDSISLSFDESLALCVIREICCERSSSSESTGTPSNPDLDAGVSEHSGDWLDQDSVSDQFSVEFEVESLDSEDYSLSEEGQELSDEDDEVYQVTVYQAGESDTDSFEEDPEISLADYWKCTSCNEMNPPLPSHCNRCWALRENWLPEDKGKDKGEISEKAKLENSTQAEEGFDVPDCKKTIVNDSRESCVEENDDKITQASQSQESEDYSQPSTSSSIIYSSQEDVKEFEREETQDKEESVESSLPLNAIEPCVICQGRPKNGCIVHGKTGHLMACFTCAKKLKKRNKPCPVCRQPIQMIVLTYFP
# CHOP UPR activ: apoptotic UPR (CHOP) activation; CHO-CHOP luciferase reporter, luminescence; percent of tunicamycin response over DMSO baseline; AID 449763; activation, % at 10 µM; 330,000 compounds, 0.34% hits;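 active = at 10 µM dose, activation of 40% or more, normalized to positive control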;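 note: 100% = tunicamycin at 10 µg/mL and 0% = DMSO alone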
#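 Evaluation: % reporter activation, DMSO baseline versus tunicamycin full activation; System: CHO-CHOP luciferase reporter cell line; Input: 500 cells/well; Incubation: 6 h compound treatment, 37 °C; Measured by: Steady-Glo luciferase luminescence; Dosing: one dose, 10 µM in 0.5% DMSO; Buffer or medium: F12 medium, 10% FBS; Benchmarks: positive tunicamycin 10 µg/mL, negative DMSO alone.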
# SKKanGAS inh: inhibitors of SKKanGAS S. pyogenes growth in kanamycin (SK-promoter or general growth effect). BacTiter-Glo, 6 h. 300,000 compounds, 1.3% hits. inhibition, % at 7.5 µM;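 active = mean replicate score, as percent of positive control median, at least 50; inconclusive = mean below 50 but one replicate at or above 50; inactive = mean and every replicate below 50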;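 note: strain carries kanamycin resistance gene driven by streptokinase promoter and grows in 40 µg/ml kanamycin; loss of luminescence reflects streptokinase promoter inhibition or plain growth inhibition; 0% = median of DMSO wells and 100% = positive control at its reference dose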
# Beta cell apopt: blocks beta cell apoptosis | INS-1E cytokine-induced death, ATP luminescence, 48 h; percent of positive-control rescue, neutral wells zero | protection from apoptosis, % (concentration not given with the values) | 300,000 compounds, 0.8% hits | AID 435005;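 active = Every replicate reaches about 75%, or at least half do and their mean reaches it too, limit read from the data; inconclusive = At least half of replicates reach the limit but their mean does not; inactive = Under half of replicates reach the limit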;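 note: 0% = cytokine-treated negative control wells and 100% = positive control rescue; higher means more ATP so stronger rescue from cytokine killing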
# CSC inhib: cancer stem cell inhibition. cancer stem cell-like cells viability, luminescence. inhibition, % at 7.5 µM. 300,000 compounds, 1.1% hits; in the data active = inhibition above about 75%; inconclusive = no clear call, values can overlap the other calls; tested in HMLE shEcad cells
# XBP1 UPR activ: adaptive UPR (XBP1) activation. activation, % at 20 µM. 330,000 compounds, 0.33% hits. CHO-XBP1 luciferase reporter, IRE1-XBP1 UPR activation, luminescence; percent of tunicamycin response, DMSO as zero;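 active = versus positive control, 20 µM dose yields 30% or more activation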;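 note: 100% = tunicamycin at 10 µg/mL and 0% = DMSO only wells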
#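 Assay system: CHO-XBP1 luciferase reporter cells; Schedule: 6 h treatment, 37 °C; Detection: glow luminescence from Steady-Glo reagent; Benchmarks: high control tunicamycin 10 µg/mL final, low control DMSO vehicle only.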
# Mdm2-MdmX conf: confirmation of human Mdm2/MdmX interaction inhibitors; shares compounds with Mdm2 MdmX PPI; Mdm2-MdmX binding, luminescent assay; inhibition, % at 8 µM; 10,000 compounds, 55% hits; AID 489028; in the data active = inhibition above about 40%
# FLuc counter: inhibits full-length luciferase, flagging false Mdm2/MdmX hits | 6,200 compounds, 77% hits | shares compounds with Mdm2 MdmX PPI | inhibition, % at 8 µM | SaOS-2 full-length luciferase counterscreen, luminescence;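 active = mean inhibition at 8 µM reaching about 37%, which flags the compound as non-specific, limit read from the data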;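 note: p53-null SaOS-2 cells with luciferase driven by a doxycycline-inducible promoter; compound on cells about two nights before reading with doxycycline added after day one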
# Numbers without * were called inactive; ? = inconclusive; . = not tested or not shown. The list is not random: actives were taken first. Their share in the collection is about 4.8%.
SMILES,Mdm2 MdmX PPI,CHOP UPR activ,SKKanGAS inh,Beta cell apopt,CSC inhib,XBP1 UPR activ,Mdm2-MdmX conf,others
COc1ccccc1-n1cnc2cc(NCc3ccccc3O)ccc21,15.9,6.9,11.1,-3.4,-4.4,0.2,.,
COc1ccc(Nc2nc(N3CCOCC3)nc(N3CCOCC3)n2)c(OC)c1,20.6,-3.2,6.2,-2.1,4.4,-2.3,.,
O=C(NCc1cccc(C(F)(F)F)c1)c1ccc2c(c1)OCO2,2.8,-0.9,-4.3,.,.,-1.8,.,
COC(=O)c1cc(C(=O)N2CCN(c3ncccn3)CC2)cc([N+](=O)[O-])c1,-13.6,4.8,1.9,4.6,-9.9,2.0,.,
COc1ccc(Br)cc1S(=O)(=O)Nc1ncn[nH]1,8.4,0.7,?,4.3,-3.4,-1.4,.,
Clc1cc(Br)ccc1OCCCNCc1ccccc1,55.2*,0.2,8.8,6.7,36.9,-0.5,10.6,
NC(=O)CC(NC(=O)Cc1ccc(Cl)cc1)c1ccc(N2CCC(Cc3ccccc3)CC2)c([N+](=O)[O-])c1 (stereo not drawn),8.2,0.4,16.7,15.3,5.8,-2.6,.,
Cc1cc(C)c(NC(=O)CSc2nnc(CNC(=O)c3ccco3)o2)c(C)c1,-0.3,-0.7,-3.3,-3.6,-2.6,-0.5,.,
Cc1ccc(-c2csc3ncnc(SCC(=O)O)c23)cc1,12.2,-0.8,2.5,-1.7,-14.7,0.2,.,
COc1ccc(Cc2nc3ccc(C(=O)NC(C)Cc4ncccc4C)cc3o2)cc1OC (stereo not drawn),16.3,6.8,2.6,-5.5,-7.5,1.9,.,
CCCCN(C)C(=O)C1CCN(Cc2cccc(OCc3ccccc3)c2)CC1,12.4,0.3,-3.2,-0.6,1.1,-1.1,.,
N#CC1=C(N)Oc2cc(O)ccc2C1c1ccccc1 (stereo not drawn),9.3,-2.4,-0.7,-2.2,-5.8,-2.0,.,
O=C(CN(c1ccccc1)S(=O)(=O)c1ccccc1[N+](=O)[O-])Nc1cccnc1,-14.7,-0.4,-2.5,3.2,.,1.3,.,
CN(c1ccc(C(=O)NC2CCCCC2)cc1)S(=O)(=O)c1ccccc1,21.5,-0.9,-9.5,6.1,37.2,-5.8,.,
Cc1cc(C)n(-c2nc(Nc3ccccc3C(F)(F)F)nc(-n3nc(C)cc3C)n2)n1,68.9*,9.8,135.1*,82.1*,58.7,-7.5,34.8,
COc1ccc(C(=O)O/N=C(\N)c2ccccc2)cc1,55.0*,-9.0,-2.7,-3.0,-7.5,-9.7,22.1,
COc1ccc(NS(=O)(=O)c2cccc(C(=O)NNC(=O)c3cc(C)oc3C)c2)cc1,10.1,-0.8,0.1,4.2,18.0,-1.1,.,
Cc1cccc(N2CCN(C(=O)Cc3cn(C)c4ccccc34)CC2)c1C,53.5*,-0.4,2.2,.,33.0,0.0,43.0*,FLuc counter=54.8*
COc1ccc(/C=C/C(=O)N2CCN(S(=O)(=O)c3ccccc3Br)CC2)cc1OC,12.0,1.4,.,-0.8,-3.8,0.4,.,
N#CC1=C(N)OC2=C(CCc3ccccc32)C1c1ccccc1 (stereo not drawn),74.3*,4.5,8.7,27.8,3.0,25.6,51.8*,FLuc counter=143.3*
COc1ccc2[nH]c(C)c(CCNC(=S)Nc3cccc(C)c3)c2c1,46.0,-0.3,6.4,.,-6.6,-2.3,.,
CCC(C)N(CCNC(=O)c1ccc2c(c1)NC(=O)c1ccccc1S2)C1CCCCC1 (stereo not drawn),66.9*,2.6,2.7,2.4,16.3,-1.3,47.5*,FLuc counter=55.8*
O=C(O)c1ccc(NC(=O)c2cn(-c3ccccc3)nc2-c2ccc(F)cc2)cc1,19.5,3.7,8.5,-4.3,-4.8,0.0,.,
COC(=O)[C@@]1(Cc2ccc(OC)cc2)[C@@H]2C(=CC(=O)[C@H]2CC(=O)C(=O)N2CCCC2)CN1C(=O)c1ccccc1,69.1*,9.0,.,-16.2,37.5,0.0,22.1,
COc1ccc(/C(N)=N/OC(=O)c2ccco2)cc1,-146.8,-1.3,4.8,5.8,13.6,-3.1,.,
SMILES,Mdm2 MdmX PPI,CHOP UPR activ,SKKanGAS inh,Beta cell apopt,CSC inhib,XBP1 UPR activ,Mdm2-MdmX conf,others
Cc1ccc(NC(=O)Cc2ccccc2)cc1S(=O)(=O)N1CCOCC1,-17.5,0.8,.,2.4,-15.2,-1.8,.,
Oc1[nH]c2ccccc2c1N=Nc1ncnc2c1oc1ccccc12,100.4*,5.7,2.4,1.8,-3.8,5.0,2.1,
COc1ccc(NS(=O)(=O)c2cc([N+](=O)[O-])ccc2N/N=C\c2c(C)[nH]c3ccccc23)cc1,76.7*,20.5,27.4,16.2,-0.9,23.1,6.2,
N#CC1=C(N)Oc2cc(N)ccc2C1c1ccccc1F (stereo not drawn),55.9*,-1.1,6.1,6.2,47.7,-4.0,51.7*,FLuc counter=66.8*
CN1CCCCC1CCN1c2ccccc2Sc2ccc(S(C)=O)cc21 (stereo not drawn),24.2,-0.5,1.2,-11.8,3.1,-0.7,.,
CC1CC(C)CN(C(=O)c2ccc(NC(=O)c3ccc(=O)[nH]c3)cc2)C1 (stereo not drawn),16.9,-0.2,2.4,-2.2,-9.7,2.8,.,
C#CCOCCOCCOCCNc1nc(N2CCOCC2)nc(N2CCN(C(=O)CCCCCCCCCCNC(=O)[C@@H]([C@H](C)CC)n3cc(CCCCCN)nn3)CC2)n1,31.9,-0.2,.,3.7,48.4,0.2,.,
O=C(Nc1nc(-c2ccccc2)cs1)C1CCCN(S(=O)(=O)c2cccc([N+](=O)[O-])c2)C1 (stereo not drawn),42.2,3.4,13.4,.,1.9,-1.1,.,
CCOC(=O)c1sc(N)c(C(=O)OC)c1C,-0.7,2.3,-2.9,-4.1,-3.4,-2.6,.,
COc1ccc(C(=O)O/N=C(\N)c2ccc(Br)cc2)cc1,96.2*,3.3,0.8,-9.6,13.7,2.7,36.4,FLuc counter=158.3*
COc1ccc(NS(=O)(=O)c2cccc(C(=O)NNC(=O)c3ccccc3O)c2)cc1,52.8*,-2.1,-14.1,-0.8,35.7,-4.2,55.5*,FLuc counter=58.5*
COc1ccccc1-n1cnc2cc(NCc3cccs3)ccc21,50.6*,2.4,18.6,13.9,-7.3,13.9,55.5*,FLuc counter=80.1*
Cc1ccccc1NC(=O)Cc1nc(COC(=O)c2ccc(S(C)(=O)=O)c([N+](=O)[O-])c2)cs1,97.4*,-9.2,.,.,.,-6.3,94.5*,FLuc counter=56.9*
CCOc1ccc(-c2nnn(CC(=O)Nc3cc(OC)ccc3OC)n2)cc1OCC,0.4,-0.4,-4.6,-5.8,-11.5,2.6,.,
